Article PMC3082000 (Bioorganic & medicinal chemistry letters, 2010)
One block for each compound: values may come before it.

Columns and labels:
M2-M5 = assay: counter-screening against M2-M5; format: cell-based; conditions: read-out: M2-M5 EC50; selectivity counter-screen
M1 [1] = target: T1, M1 (Rattus norvegicus, UniProt P08482); conditions: cited from earlier work
T1 sequence (P08482 1-460): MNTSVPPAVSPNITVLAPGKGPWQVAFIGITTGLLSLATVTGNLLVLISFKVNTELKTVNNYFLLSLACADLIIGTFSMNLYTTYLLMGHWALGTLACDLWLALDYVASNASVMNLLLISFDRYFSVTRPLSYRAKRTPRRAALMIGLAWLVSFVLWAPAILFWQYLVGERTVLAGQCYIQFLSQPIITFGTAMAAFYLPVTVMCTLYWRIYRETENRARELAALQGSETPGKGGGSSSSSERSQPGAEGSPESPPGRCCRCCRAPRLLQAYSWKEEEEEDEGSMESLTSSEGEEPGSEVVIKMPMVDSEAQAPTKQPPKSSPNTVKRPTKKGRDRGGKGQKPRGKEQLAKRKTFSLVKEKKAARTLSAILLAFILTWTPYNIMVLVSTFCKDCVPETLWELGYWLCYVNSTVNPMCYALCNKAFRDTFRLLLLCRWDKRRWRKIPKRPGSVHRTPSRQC

[2] = cited from earlier work
M1 [3] = target: T1, M1; assay: real-time cell-based calcium-mobilization assay, M1 PAM
solubility = format: physicochemical
TREx293-hM1 cells = assay: APP processing: M1-stimulated APPsα release, Western blot; format: cell-based, human; conditions: for APPsα release, in combination with low dose CCh: 2 μM with 100 nM CCh
Method in brief: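 Stable human M1-overexpressing TREx293 cells, plated 2 days before use, were pretreated 15 min with 2 μM test compound or DMSO. Carbachol (100 nM or 10 μM) was then added, and medium was conditioned 1 h at 37°C. Endogenous APPsα in conditioned medium was detected by Western blot.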

M1-M5 = assay: Lead Profile screen at Ricerca, orthosteric binding
[4] = tested on: biogenic amines (D2, H-HT2B, etc…); assay: Lead Profile screen at Ricerca, radioligand binding

Structure (SMILES): Cc1cc(NC(=O)CS(=O)(=O)c2cn(Cc3cccc(-c4cn[nH]c4)c3)c3cc(F)cc(F)c23)no1 [15e]
EC50 (M2-M5): > 30 µM

Structure (SMILES): Cn1cc(-c2ccc(CN3C(=O)C(=O)c4ccccc43)c(F)c2)cn1 [compound 3]
efficacy (% ACh Max) (M1 [1]): 60 % ACh Max
brainAUC/plasmaAUC [2]: ~0.1

Structure (SMILES): Cc1cc(NC(=O)CS(=O)(=O)c2cn(Cc3ccccc3Cl)c3ccccc23)no1 [compound 7]
EC50 (M2-M5): > 30 µM

Structure (SMILES): Cc1cc(NC(=O)CS(=O)(=O)c2cn(Cc3cccc(Br)c3)c3ccccc23)no1 [13g]
solubility (solubility): poor

Now from value to compound, other results behind:

M1 EC50 (M1 [3]; average of at least three independent determinations): inactive
Structure (SMILES): CCC(C)n1cc(-c2cccc(Cn3cc(S(=O)(=O)CC(=O)Nc4cc(C)on4)c4ccccc43)c2)cn1 (stereo not drawn) [14c]

soluble APP (APPsα) (TREx293-hM1 cells; 100 nM): modest increase
soluble APP (APPsα) (TREx293-hM1 cells; 10 μM): significant increase
Structure (SMILES): C[N+](C)(C)CCOC(N)=O [carbachol, reference compound]

improvement in potency (M1 [3]; relative to the non-fluorinated bromine analog): ~3 fold
orthosteric binding at M1-M5 (M1-M5): no orthosteric binding
selectivity versus the biogenic amines [4]: selective
Structure (SMILES): Cc1cc(NC(=O)CS(=O)(=O)c2cn(Cc3cc(Br)ccc3F)c3ccccc23)no1 [15j, 2-((1-(5-bromo-2-fluorobenzyl)-1H-indol-3-yl)sulfonyl)-N-(5-methylisoxazol-3-yl)acetamide]
EC50 (M2-M5): > 30 µM
APPsα release, in combination with low dose CCh (TREx293-hM1 cells; TREx293-hM1 cells, listed as ML169): potentiates the CCh-mediated non-amyloidogenic APPsα release to the same degree as 10 μM CCh
APPsα release, in combination with low dose CCh (TREx293-hM1 cells; TREx293-hM1 cells, listed as VU04505652): potentiates the CCh-mediated non-amyloidogenic APPsα release
APPsα release, compound alone (TREx293-hM1 cells; 2 μM, TREx293-hM1 cells): no effect
